Measurements from ChEMBL document CHEMBL4177526, “Discovery and structure activity relationship of the first potent cryptosporidium FIKK kinase inhibitor” (Bioorg Med Chem, 2017).
Blank lines part the entries; values can stand above or below the compound they belong to. The source made the active and inactive calls. The rule behind the calls is not given here.

What was measured:
Cryptosporidium parvum [1] = assay: Inhibition of recombinant Cryptosporidium parvum FIKK assessed as change in melting temperature at 50 uM by differential static light scattering method
[2] = Ratio of EC50 for antiparasitic activity against Cryptosporidium parvum Iowa oocysts infected in human HCT8 cells to IC50 for Cryptosporidium parvum CDPK1; assay type: functional
[3] = Ratio of EC50 for antiparasitic activity against Cryptosporidium parvum Iowa oocysts infected in human HCT8 cells to IC50 for recombinant Cryptosporidium parvum FIKK; assay type: functional, cell-based
Cryptosporidium parvum [4] = assay: Antiparasitic activity against Cryptosporidium parvum Iowa oocysts infected in human HCT8 cells pretreated prior to infection measured after 48 hrs by fluorescein labeled Vicia villosa lectin/Hoechst 33258 staining based epifluorescence microscopic analysis; assay type: functional, organism-based
Outline: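 HCT-8 cells grown in RPMI-1640 with 10% heat-inactivated FBS and penicillin. Three-fold compound dilutions in culture medium were added to confluent cells before about 5500 excysted C. parvum Iowa oocysts per well. After 48 h, cells were fixed with 4% paraformaldehyde and permeabilized. Vacuoles were stained with fluorescein-Vicia villosa lectin (1.33 µg/mL, 1 h, 37 °C) and nuclei with Hoechst 33258, then imaged by epifluorescence microscopy.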

[5] = Inhibition of Cryptosporidium parvum CDPK1 using PLARTLSVAGLPGKK peptide as substrate by NADH coupled LDH-PK ATPase assay
Outline: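 NADH-coupled LDH-PK ATPase read-out with 1.2 nM recombinant CpCDPK1, 0.25 mM ATP, 0.1 mM Syntide 2.0 peptide and 2 mM CaCl2. Inhibitors were made as 10 mM DMSO stocks and tested in 2-fold serial dilutions. IC50 is the average of triplicate experiments.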

[6] = Inhibition of recombinant Cryptosporidium parvum FIKK using RRRAPSFYRK peptide as substrate by NADH coupled LDH-PK ATPase assay
Cryptosporidium parvum [7] = assay: Inhibition of Cryptosporidium parvum CDPK6 assessed as change in melting temperature by DSLS method
[8] = test system: Cryptosporidium parvum Iowa II; assay: Inhibition of Cryptosporidium parvum Iowa II calcium/calmodulin-dependent protein kinase assessed as change in melting temperature by DSLS method
[9] = target: Mitogen-activated protein kinase (Cryptosporidium parvum (strain Iowa II)) (UniProt A3FQ79); assay: Inhibition of Cryptosporidium parvum Iowa II mitogen-activated protein kinase assessed as change in melting temperature by DSLS method
[10] = target: Cgd5_820 protein (Cryptosporidium parvum) (UniProt F0X4H1); assay: Inhibition of Cryptosporidium parvum calcium/calmodulin dependent protein kinase with a kinase domain and 4 calmodulin like EF hands assessed as change in melting temperature by DSLS method
[11] = target: Calcium-dependent protein kinase 2 (Cryptosporidium parvum, UniProt Q6S4V9); assay: Inhibition of Cryptosporidium parvum calcium-dependent protein kinase 2
[12] = target: Cell division control protein 28, putative (Cryptosporidium parvum (strain Iowa II)) (UniProt A3FPL9); assay: Inhibition of Cryptosporidium parvum Iowa II cell division control protein 28 assessed as change in melting temperature by DSLS method
[13] = target: Mitogen-activated protein kinase kinase kinase kinase 4 (Homo sapiens) (UniProt O95819); assay: Inhibition of human MAP4K4 at 1 uM relative to control
Mitogen-activated protein kinase kinase kinase kinase 4 (Homo sapiens), sequence (O95819 2-1239 limits assumed): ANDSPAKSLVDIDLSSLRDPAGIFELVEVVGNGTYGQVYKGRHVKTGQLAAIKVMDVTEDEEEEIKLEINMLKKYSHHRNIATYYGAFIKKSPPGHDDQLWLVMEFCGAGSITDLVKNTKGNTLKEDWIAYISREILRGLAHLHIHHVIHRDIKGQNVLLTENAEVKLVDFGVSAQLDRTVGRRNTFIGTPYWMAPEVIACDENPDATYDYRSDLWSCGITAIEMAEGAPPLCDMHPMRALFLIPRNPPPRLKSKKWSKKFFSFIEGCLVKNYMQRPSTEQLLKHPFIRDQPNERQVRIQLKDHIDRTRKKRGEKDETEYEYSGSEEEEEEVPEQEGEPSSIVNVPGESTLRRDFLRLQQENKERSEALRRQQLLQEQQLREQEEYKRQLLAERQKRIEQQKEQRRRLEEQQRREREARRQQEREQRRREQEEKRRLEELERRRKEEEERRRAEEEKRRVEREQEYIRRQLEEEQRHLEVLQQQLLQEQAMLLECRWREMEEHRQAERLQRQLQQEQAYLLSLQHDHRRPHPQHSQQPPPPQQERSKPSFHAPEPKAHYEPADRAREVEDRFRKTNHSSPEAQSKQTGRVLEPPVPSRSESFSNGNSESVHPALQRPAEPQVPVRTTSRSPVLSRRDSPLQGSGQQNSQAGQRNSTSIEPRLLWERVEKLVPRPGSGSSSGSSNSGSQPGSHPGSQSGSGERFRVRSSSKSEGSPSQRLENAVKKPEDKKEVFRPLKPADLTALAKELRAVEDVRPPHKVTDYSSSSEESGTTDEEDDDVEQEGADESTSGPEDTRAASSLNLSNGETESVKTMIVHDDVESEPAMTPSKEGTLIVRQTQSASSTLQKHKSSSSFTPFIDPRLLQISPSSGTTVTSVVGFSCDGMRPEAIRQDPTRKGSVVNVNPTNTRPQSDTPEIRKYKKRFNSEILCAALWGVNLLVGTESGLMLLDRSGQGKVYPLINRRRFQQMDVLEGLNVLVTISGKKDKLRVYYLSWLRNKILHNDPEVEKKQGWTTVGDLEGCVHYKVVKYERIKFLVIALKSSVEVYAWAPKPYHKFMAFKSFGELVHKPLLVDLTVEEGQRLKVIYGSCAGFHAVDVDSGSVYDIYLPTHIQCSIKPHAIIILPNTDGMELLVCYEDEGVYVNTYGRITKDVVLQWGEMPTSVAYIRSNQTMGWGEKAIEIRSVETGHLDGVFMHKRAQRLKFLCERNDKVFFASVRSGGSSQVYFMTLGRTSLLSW

[14] = Inhibition of Cryptosporidium parvum CDPK6
[15] = target: Mitogen-activated protein kinase (Cryptosporidium parvum (strain Iowa II), UniProt A3FQ79); assay: Inhibition of Cryptosporidium parvum Iowa II mitogen-activated protein kinase
Mitogen-activated protein kinase, sequence (A3FQ79 whole entry): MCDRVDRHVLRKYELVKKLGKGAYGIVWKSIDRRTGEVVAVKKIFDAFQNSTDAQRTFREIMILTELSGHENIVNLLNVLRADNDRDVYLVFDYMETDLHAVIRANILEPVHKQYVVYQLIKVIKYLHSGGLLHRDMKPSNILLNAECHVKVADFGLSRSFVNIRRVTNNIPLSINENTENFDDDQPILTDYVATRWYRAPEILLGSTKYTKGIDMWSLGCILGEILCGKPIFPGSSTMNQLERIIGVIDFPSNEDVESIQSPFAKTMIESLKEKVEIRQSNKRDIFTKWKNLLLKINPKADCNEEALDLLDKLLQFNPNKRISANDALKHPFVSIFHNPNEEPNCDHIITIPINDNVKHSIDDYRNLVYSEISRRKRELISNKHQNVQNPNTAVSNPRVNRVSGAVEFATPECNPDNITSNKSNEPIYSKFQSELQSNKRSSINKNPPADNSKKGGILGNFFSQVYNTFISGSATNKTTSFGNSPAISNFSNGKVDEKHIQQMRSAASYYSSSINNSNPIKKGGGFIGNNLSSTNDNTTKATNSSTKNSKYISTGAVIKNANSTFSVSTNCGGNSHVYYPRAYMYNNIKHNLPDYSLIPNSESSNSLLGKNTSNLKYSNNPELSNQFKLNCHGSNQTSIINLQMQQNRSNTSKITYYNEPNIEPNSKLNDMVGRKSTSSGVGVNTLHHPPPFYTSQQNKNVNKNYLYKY

Cryptosporidium parvum [16] = assay: Inhibition of Cryptosporidium parvum CDPK1 assessed as increase in thermal stabilization
[17] = target: Calcium-dependent protein kinase 2 (Cryptosporidium parvum) (UniProt Q6S4V9); assay: Inhibition of Cryptosporidium parvum calcium-dependent protein kinase 2 assessed as change in melting temperature by DSLS method
[18] = target: Calcium/calmodulin-dependent protein kinase with a kinase domain and 2 calmodulin-like EF hands (Cryptosporidium parvum (strain Iowa II)) (UniProt Q5CZ29); assay: Inhibition of Cryptosporidium parvum Iowa II calcium/calmodulin-dependent protein kinase with a kinase domain and 2 calmodulin-like EF hands assessed as change in melting temperature by DSLS method
Calcium/calmodulin-dependent protein kinase with a kinase domain and 2 calmodulin-like EF hands (Cryptosporidium parvum (strain Iowa II)), sequence (Q5CZ29 as listed by the source): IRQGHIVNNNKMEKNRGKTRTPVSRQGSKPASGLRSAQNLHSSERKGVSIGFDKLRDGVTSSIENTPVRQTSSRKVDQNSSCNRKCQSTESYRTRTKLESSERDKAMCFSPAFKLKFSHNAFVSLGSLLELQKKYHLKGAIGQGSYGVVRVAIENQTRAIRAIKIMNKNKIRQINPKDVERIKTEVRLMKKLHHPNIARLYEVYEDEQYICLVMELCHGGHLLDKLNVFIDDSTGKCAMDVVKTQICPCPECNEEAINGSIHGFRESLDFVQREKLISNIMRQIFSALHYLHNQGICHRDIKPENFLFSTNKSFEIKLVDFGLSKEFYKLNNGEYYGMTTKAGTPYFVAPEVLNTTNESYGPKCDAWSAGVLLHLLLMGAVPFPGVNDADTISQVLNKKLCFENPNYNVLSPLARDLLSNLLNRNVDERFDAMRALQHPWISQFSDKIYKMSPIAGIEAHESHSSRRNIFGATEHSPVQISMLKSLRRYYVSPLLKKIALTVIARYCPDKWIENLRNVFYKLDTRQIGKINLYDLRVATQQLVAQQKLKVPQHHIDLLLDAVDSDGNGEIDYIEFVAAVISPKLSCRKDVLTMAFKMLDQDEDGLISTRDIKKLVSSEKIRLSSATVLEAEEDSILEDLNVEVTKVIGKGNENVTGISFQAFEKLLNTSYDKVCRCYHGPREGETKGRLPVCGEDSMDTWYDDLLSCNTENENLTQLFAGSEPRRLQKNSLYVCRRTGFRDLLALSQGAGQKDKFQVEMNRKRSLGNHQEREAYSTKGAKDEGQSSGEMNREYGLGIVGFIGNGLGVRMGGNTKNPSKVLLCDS

[19] = target: Vascular endothelial growth factor receptor 2 (Homo sapiens) (UniProt P35968); assay: Inhibition of human KDR at 100 nM relative to control
Vascular endothelial growth factor receptor 2 (Homo sapiens), sequence (P35968 whole entry, the tested form may be a part): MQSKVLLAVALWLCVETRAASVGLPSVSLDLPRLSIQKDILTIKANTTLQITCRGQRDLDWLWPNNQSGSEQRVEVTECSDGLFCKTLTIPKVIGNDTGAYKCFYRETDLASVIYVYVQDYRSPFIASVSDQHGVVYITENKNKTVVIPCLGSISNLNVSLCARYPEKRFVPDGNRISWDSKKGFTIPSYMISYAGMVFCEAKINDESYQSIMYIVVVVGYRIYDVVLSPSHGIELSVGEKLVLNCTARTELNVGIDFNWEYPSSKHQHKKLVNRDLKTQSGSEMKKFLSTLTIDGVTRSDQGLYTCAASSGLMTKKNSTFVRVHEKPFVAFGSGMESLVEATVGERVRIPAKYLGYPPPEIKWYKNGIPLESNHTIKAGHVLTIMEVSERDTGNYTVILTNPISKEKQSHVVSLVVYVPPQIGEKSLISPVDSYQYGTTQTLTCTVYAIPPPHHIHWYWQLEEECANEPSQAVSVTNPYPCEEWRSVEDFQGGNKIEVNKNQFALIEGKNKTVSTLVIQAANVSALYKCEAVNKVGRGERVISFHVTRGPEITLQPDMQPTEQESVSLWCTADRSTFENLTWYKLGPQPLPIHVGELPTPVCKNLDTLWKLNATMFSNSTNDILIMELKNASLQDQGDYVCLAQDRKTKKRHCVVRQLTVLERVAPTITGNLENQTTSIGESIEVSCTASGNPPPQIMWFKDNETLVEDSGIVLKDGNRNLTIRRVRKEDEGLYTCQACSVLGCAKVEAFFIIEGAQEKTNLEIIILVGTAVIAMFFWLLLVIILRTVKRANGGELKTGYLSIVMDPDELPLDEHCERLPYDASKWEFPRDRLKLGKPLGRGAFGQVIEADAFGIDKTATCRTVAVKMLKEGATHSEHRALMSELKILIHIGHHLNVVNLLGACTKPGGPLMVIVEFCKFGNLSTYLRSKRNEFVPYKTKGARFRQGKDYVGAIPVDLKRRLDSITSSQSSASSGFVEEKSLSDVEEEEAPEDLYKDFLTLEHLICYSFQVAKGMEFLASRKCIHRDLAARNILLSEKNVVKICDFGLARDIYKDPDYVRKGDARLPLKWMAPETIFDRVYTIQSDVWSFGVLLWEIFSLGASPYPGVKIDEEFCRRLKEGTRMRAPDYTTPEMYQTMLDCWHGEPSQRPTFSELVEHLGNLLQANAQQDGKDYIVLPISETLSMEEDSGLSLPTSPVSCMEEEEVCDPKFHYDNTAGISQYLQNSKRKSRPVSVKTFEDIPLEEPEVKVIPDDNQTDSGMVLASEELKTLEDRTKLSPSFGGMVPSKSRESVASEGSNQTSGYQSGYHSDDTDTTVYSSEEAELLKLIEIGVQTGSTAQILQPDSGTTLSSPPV

[20] = test system: Cryptosporidium parvum Iowa II; assay: Inhibition of Cryptosporidium parvum Iowa II glycogen synthase kinase assessed as change in melting temperature by DSLS method
[21] = Inhibition of Cryptosporidium parvum Iowa II calcium/calmodulin-dependent protein kinase
[22] = Inhibition of Cryptosporidium parvum Iowa II serine/threonine-protein kinase Nek2
[23] = target: Mitogen-activated protein kinase 14 (Homo sapiens) (UniProt Q16539); assay: Inhibition of human p38alpha at 1 uM relative to control
[24] = target: Calcium/calmodulin-dependent protein kinase with a kinase domain and 4 calmodulin like EF hands (Cryptosporidium parvum (strain Iowa II), UniProt Q5CYL9); assay: Inhibition of Cryptosporidium parvum Iowa II calcium/calmodulin-dependent protein kinase with a kinase domain and 4 calmodulin like EF hands
[25] = test system: Cryptosporidium parvum Iowa II; assay: Inhibition of Cryptosporidium parvum Iowa II cyclin-dependent kinase 3 assessed as change in melting temperature by DSLS method
[26] = Inhibition of Cryptosporidium parvum Iowa II cyclin-dependent kinase 3
[27] = target: Calcium/calmodulin-dependent protein kinase with a kinase domain and 4 calmodulin like EF hands (Cryptosporidium parvum (strain Iowa II)) (UniProt Q5CYL9); assay: Inhibition of Cryptosporidium parvum Iowa II calcium/calmodulin-dependent protein kinase with a kinase domain and 4 calmodulin like EF hands assessed as change in melting temperature by DSLS method
[28] = test system: Cryptosporidium parvum Iowa II; assay: Inhibition of Cryptosporidium parvum Iowa II Serine/threonine-protein kinase Nek2 assessed as change in melting temperature by DSLS method
[29] = target: Vascular endothelial growth factor receptor 2 (Homo sapiens) (UniProt P35968); assay: Inhibition of human KDR at 1 uM relative to control
[30] = target: Calcium/calmodulin-dependent protein kinase with a kinase domain and 2 calmodulin-like EF hands (Cryptosporidium parvum (strain Iowa II), UniProt Q5CZ29); assay: Inhibition of Cryptosporidium parvum Iowa II calcium/calmodulin-dependent protein kinase with a kinase domain and 2 calmodulin-like EF hands
Calcium/calmodulin-dependent protein kinase with a kinase domain and 2 calmodulin-like EF hands, sequence (Q5CZ29 whole entry, the tested form may be a part): as the sequence (Q5CZ29 as listed by the source) above

[31] = Inhibition of Cryptosporidium parvum Iowa II ser/Thr protein kinase FIKK
Cgd5_820 protein = Cgd5_820 protein (Cryptosporidium parvum, UniProt F0X4H1); assay: Inhibition of Cryptosporidium parvum calcium/calmodulin dependent protein kinase with a kinase domain and 4 calmodulin like EF hands
[32] = Inhibition of Cryptosporidium parvum Iowa II glycogen synthase kinase
[33] = target: Cell division control protein 28, putative (Cryptosporidium parvum (strain Iowa II), UniProt A3FPL9); assay: Inhibition of Cryptosporidium parvum Iowa II cell division control protein 28
Cryptosporidium parvum [34] = assay: Antiparasitic activity against Cryptosporidium parvum isolate AUCP-1 sporozoites infected in human HCT8 cells treated for 24 hrs followed by compound washout and supplemented with fresh medium containing compound at 24 intervals; assay type: functional, organism-based; settings: isolate AUCP-1, HCT-8, 24 h
[35] = Permeability in human Caco2 cells; assay type: ADME, cell-based; settings: Caco-2, read-out: permeability
[36] = Efflux ratio of permeability in human Caco2 cells; assay type: ADME, cell-based; settings: Caco-2
[37] = Cryptosporidium parvum, Iowa, HCT-8, read-out: EC50

SMILES: Nc1nc(-c2cccc(Cl)c2)c(-c2ccc3ncccc3n2)s1 [GW780159X]
- ΔTm (Cryptosporidium parvum [1]): 5.1 °C
- ΔTm (Cryptosporidium parvum [7]): < 2 °C
- ΔTm [8]: < 2 °C
- ΔTm [9]: < 2 °C
- Ratio [2]: 66
- ΔTm [10]: < 2 °C
- IC50 [11]: > 10000 nM
- ΔTm [12]: < 2 °C
- inhibition [13]: 60%
- IC50 [14]: > 10000 nM
- IC50 [15]: > 10000 nM
- Ratio [3]: 1840
- inhibition (Cryptosporidium parvum [16]): Active
- ΔTm [17]: < 2 °C
- EC50 (Cryptosporidium parvum [4]; [37]): 5500 nM
- ΔTm [18]: < 2 °C
- inhibition [19]: 33%
- ΔTm [20]: < 2 °C
- IC50 [21]: > 10000 nM
- IC50 [22]: > 10000 nM
- inhibition [23]: 50%
- IC50 [24]: > 10000 nM
- ΔTm [25]: < 2 °C
- IC50 [26]: > 10000 nM
- ΔTm [27]: < 2 °C
- ΔTm [28]: < 2 °C
- inhibition [29]: 67%
- IC50 [5]: 84 nM
- IC50 [30]: > 10000 nM
- IC50 [31]: 3 nM
- IC50 [6]: 3 nM
- IC50 (Cgd5_820 protein): > 10000 nM
- IC50 [32]: > 10000 nM
- IC50 [33]: > 10000 nM

SMILES: CNc1nc(-c2cccc(Cl)c2)c(-c2ccc3ncccc3n2)s1
- IC50 [5]: 1510 nM
- IC50 [6]: 3600 nM

SMILES: COc1ccc(-c2nc(N)sc2-c2ccc3ncccc3n2)cc1
- ΔTm (Cryptosporidium parvum [1]): 0.4 °C
- IC50 [5]: 2600 nM
- IC50 [6]: > 10000 nM

SMILES: Nc1nc(-c2cc(Cl)cc(Cl)c2)c(-c2ccc3ncccc3n2)s1
- EC50 (Cryptosporidium parvum [4]): Not Active
- IC50 [5]: 3500 nM
- IC50 [6]: > 10000 nM

SMILES: CC(C)(C)n1nc(-c2cccc3ccccc23)c2c(N)ncnc21
- Ratio [2]: 1
- EC50 (Cryptosporidium parvum [4]; [37]): 4100 nM
- EC50 (Cryptosporidium parvum [34]): 2560 nM

SMILES: N#Cc1cccc(-c2nc(N)sc2-c2ccc3ncccc3n2)c1
- IC50 [5]: 1500 nM
- IC50 [6]: 4100 nM

SMILES: Nc1nc(-c2ccc(Cl)c(Cl)c2)c(-c2ccc3ncccc3n2)s1
- IC50 [5]: > 10000 nM
- IC50 [6]: 750 nM

SMILES: CC(C)c1cccc(-c2nc(N)sc2-c2ccc3ncccc3n2)c1
- ΔTm (Cryptosporidium parvum [1]): 1 °C
- IC50 [5]: > 10000 nM
- IC50 [6]: > 10000 nM

More lines, main results first:

- ΔTm (Cryptosporidium parvum [1]): 0.82 °C
- EC50 (Cryptosporidium parvum [4]; [37]): 3900 nM
- IC50 [5]: 19 nM
- IC50 [6]: 2900 nM
SMILES: Cc1ccc(-c2nc(N)sc2-c2ccc3ncccc3n2)cc1C
- Ratio [2]: 204
- Ratio [3]: 1.3

- ΔTm (Cryptosporidium parvum [1]): 4.7 °C
- IC50 [5]: 220 nM
- IC50 [6]: 220 nM
SMILES: Nc1nc(-c2ccc(F)cc2)c(-c2ccc3ncccc3n2)s1 [GW785804X]

- IC50 [5]: 330 nM
- IC50 [6]: > 10000 nM
SMILES: CC(=O)Nc1nc(-c2cccc(Cl)c2)c(-c2ccc3ncccc3n2)s1

- IC50 [5]: 73 nM
- IC50 [6]: 140 nM
SMILES: Cc1cc(-c2nc(N)sc2-c2ccc3ncccc3n2)ccc1F

- IC50 [5]: 350 nM
- IC50 [6]: 1200 nM
SMILES: Nc1nc(-c2cccc(C(F)(F)F)c2)c(-c2ccc3ncccc3n2)s1

- ΔTm (Cryptosporidium parvum [1]): 4.9 °C
- Papp [35]: 16 ×10⁻⁶ cm/s
- efflux ratio [36]: < 1
- EC50 (Cryptosporidium parvum [4]; [37]): 1300 nM
- IC50 [5]: 210 nM
- IC50 [6]: 220 nM
SMILES: Nc1nc(-c2cccc(F)c2)c(-c2ccc3ncccc3n2)s1
- Ratio [2]: 6
- Ratio [3]: 6

- IC50 [5]: 260 nM
- IC50 [6]: 180 nM
SMILES: COc1cccc(-c2nc(N)sc2-c2ccc3ncccc3n2)c1

- IC50 [5]: 375 nM
- IC50 [6]: 3260 nM
SMILES: Nc1nc(-c2ccc(Cl)cc2)c(-c2ccc3ncccc3n2)s1

- ΔTm (Cryptosporidium parvum [1]): 4.2 °C
- IC50 [5]: 190 nM
- IC50 [6]: 42 nM
SMILES: Nc1nc(-c2ccccc2)c(-c2ccc3ncccc3n2)s1

- IC50 [5]: 74 nM
- IC50 [6]: > 10000 nM
SMILES: CCc1cccc(-c2nc(N)sc2-c2ccc3ncccc3n2)c1

- IC50 [5]: 400 nM
- IC50 [6]: > 10000 nM
SMILES: Cc1ccnc2ccc(-c3sc(N)nc3-c3ccc(F)c(Cl)c3)nc12

- ΔTm (Cryptosporidium parvum [1]): 3.6 °C
- IC50 [5]: 450 nM
- IC50 [6]: 25 nM
SMILES: Nc1nc(-c2ccc(F)c(Cl)c2)c(-c2ccc3ncccc3n2)s1
